Assay results taken from ChEMBL document CHEMBL1131142 (J Med Chem, 1998).
Activity calls are given as the source filed them. No cut-off for these calls is given here.

Legend:
Rattus norvegicus [1] = organism: Rattus norvegicus; assay: Dose required for inhibition of sorbital accumulation in the sciatic nerve of streptozotocin- induced diabetic rat.; assay type: functional
Method in brief: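 Oral dosing of streptozotocin-diabetic rats once daily for 5 days; sciatic nerve taken 4 h after final dose. Nerve sorbitol assayed fluorometrically via sorbitol dehydrogenase-generated NADH (ex 365/em 430 nm).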

Rattus norvegicus [2] = assay: Tested in vivo for inhibition of sorbital accumulation in the sciatic nerve of streptozotocin- induced diabetic rat; % Inhibition at 30 mg/kg; assay type: functional
[3] = biological target: Aldo-keto reductase family 1 member B1 (Sus scrofa, UniProt P80276); assay: In vitro inhibitory activity against aldose reductase in porcine lens.
Method in brief: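 Partially purified porcine lens AR: lens homogenate in 250 mM phosphate pH 7.4 with 2 mM mercaptoethanol, 20000g supernatant, 40-60% ammonium sulfate cut. Assay mix: 100 mM phosphate pH 6.5, 0.2 mM NADPH, 1.5 mM DL-glyceraldehyde, 0.4 M Li2SO4, 7.0 mU/mL enzyme; 37 °C; A340 decrease over 1 min. IC50 read graphically from log concentration-inhibition curve.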

Rattus norvegicus [4] = assay: Tested in vivo for inhibition of sorbital accumulation in the sciatic nerve of streptozotocin- induced diabetic rat; % Inhibition at 100 mg/kg; assay type: functional
Rattus norvegicus [5] = assay: Tested in vivo for inhibition of sorbital accumulation in the sciatic nerve of streptozotocin- induced diabetic rat;NS=No significant inhibition at 100 mg/kg; assay type: functional, organism-based; set-up: dose 100 mg/kg
Rattus norvegicus [6] = assay: Compound tested in vivo for inhibition of sorbital accumulation in the sciatic nerve of streptozotocin- induced diabetic rat; No significant inhibition at 1 mg/kg; assay type: functional, organism-based; set-up: dose 1 mg/kg
Rattus norvegicus [7] = assay: Compound tested for inhibition of sorbital accumulation in the sciatic nerve of streptozotocin- induced diabetic rat; % Inhibition at 1 mg/kg; assay type: functional
Rattus norvegicus [8] = assay: Compound tested in vivo for inhibition of sorbital accumulation in the sciatic nerve of streptozotocin- induced diabetic rat; % Inhibition at 1 mg/Kg; assay type: functional
Rattus norvegicus [9] = assay: Compound tested in vivo for inhibition of sorbital accumulation in the sciatic nerve of streptozotocin- induced diabetic rat at 100 mg/kg; assay type: functional
Rattus norvegicus [10] = assay: Compound tested in vivo for inhibition of sorbital accumulation in the sciatic nerve of streptozotocin- induced diabetic rat; No significant inhibition at 30 mg/kg; assay type: functional, organism-based; set-up: dose 30 mg/kg
Rattus norvegicus [11] = assay: Compound tested in vivo for inhibition of sorbital accumulation in the sciatic nerve of streptozotocin- induced diabetic rat; No significant inhibition at 100 mg/kg; assay type: functional, organism-based; set-up: dose 100 mg/kg

Compound: O=C1CC2(C(=O)N1)C(=O)N(Cc1ccc(Cl)cc1F)C(=O)c1cccn12 (configuration not stated)
- ED50 (Rattus norvegicus [1]): 0.74 mg/kg/day
- inhibition in vivo at 30 mg/kg (Rattus norvegicus [2]): 110%

Compound: O=C(O)CC1C(=O)NC(=O)c2cccn21 (configuration not stated)
- IC50 [3]: > 10000 nM
- inhibition in vivo at 100 mg/kg (Rattus norvegicus [4]): 12.5%

Compound: O=C(O)CCC1C(=O)N(Cc2ccc(Br)cc2F)C(=O)c2cccn21 (configuration not stated)
- IC50 [3]: 803 nM
- inhibition (Rattus norvegicus [5]): inactive

Compound: O=C(O)CCC1C(=O)NC(=O)c2cccn21 (configuration not stated)
- IC50 [3]: > 10000 nM
- inhibition (Rattus norvegicus [5]): inactive

Compound: O=C1CC2(C(=O)N1)C(=O)N(Cc1ccc(Br)cc1F)C(=O)c1cc(Br)c(Br)n12 (configuration not stated)
- IC50 [3]: 52 nM
- inhibition (Rattus norvegicus [6]): inactive

Compound: O=C1CC2(C(=O)N1)C(=O)N(Cc1ccc(F)cc1)C(=O)c1cccn12 (configuration not stated)
- inhibition in vivo at 30 mg/kg (Rattus norvegicus [2]): 58.8%

Compound: O=C1CC2(C(=O)N1)C(=O)N(Cc1ccc(Cl)cc1)C(=O)c1cccn12 (configuration not stated)
- IC50 [3]: 38 nM
- ED50 (Rattus norvegicus [1]): 1.5 mg/kg/day
- inhibition in vivo at 30 mg/kg (Rattus norvegicus [2]): 105%

Compound: O=C1CC2(C(=O)N1)C(=O)N(Cc1ccc(Br)cc1F)C(=O)c1cccn12 (configuration not stated)
- IC50 [3]: 45 nM
- ED50 (Rattus norvegicus [1]): 0.3 mg/kg/day
- inhibition in vivo at 1 mg/kg (Rattus norvegicus [7]): 105%
- inhibition in vivo at 30 mg/kg (Rattus norvegicus [2]): 115%

Compound: O=C1CC2(C(=O)N1)C(=O)NC(=O)c1cccn12 (configuration not stated)
- IC50 [3]: 630 nM
- inhibition in vivo at 30 mg/kg (Rattus norvegicus [2]): 33.2%

Compound: COc1ccc(CN2C(=O)c3cccn3C3(CC(=O)NC3=O)C2=O)cc1 (configuration not stated)
- inhibition in vivo at 30 mg/kg (Rattus norvegicus [2]): 46.7%

Compound: O=C1CC2(C(=O)N1)C(=O)N(Cc1ccc(Cl)c(Cl)c1)C(=O)c1cccn12 (configuration not stated)
- ED50 (Rattus norvegicus [1]): 0.6 mg/kg/day
- inhibition in vivo at 30 mg/kg (Rattus norvegicus [2]): 112%

Compound: CN1CC(=O)n2cccc2C1=O
- IC50 [3]: 7500 nM
- inhibition in vivo at 100 mg/kg (Rattus norvegicus [4]): 55.7%

Compound: COC(=O)CN(C)C(=O)c1ccc[nH]1
- IC50 [3]: > 10000 nM
- inhibition in vivo at 100 mg/kg (Rattus norvegicus [4]): 38%

Compound: O=C1CC2(C(=O)N1)C(=O)N(Cc1ccccc1Cl)C(=O)c1cccn12 (configuration not stated)
- IC50 [3]: 37 nM
- ED50 (Rattus norvegicus [1]): 5.8 mg/kg/day
- inhibition in vivo at 30 mg/kg (Rattus norvegicus [2]): 97%

Compound: Nc1ccc(CN2C(=O)c3cccn3C3(CC(=O)NC3=O)C2=O)cc1 (configuration not stated)
- IC50 [3]: 140 nM
- inhibition in vivo at 30 mg/kg (Rattus norvegicus [2]): 33.4%

Compound: O=C1CC2(C(=O)N1)C(=O)N(Cc1ccc(Br)cc1F)C(=O)c1ccc(Cl)n12 (configuration not stated)
- inhibition in vivo at 1 mg/kg (Rattus norvegicus [8]): 20.2%

Compound: O=C(O)Cc1nn(Cc2ccc(Br)cc2F)c(=O)c2ccccc12 [PONALRESTAT]
- IC50 [3]: 21 nM
- ED50 (Rattus norvegicus [1]): 11 mg/kg/day

Compound: O=C1CC2(C(=O)N1)C(=O)N(Cc1cccc(Cl)c1)C(=O)c1cccn12 (configuration not stated)
- IC50 [3]: 35 nM
- ED50 (Rattus norvegicus [1]): 3.8 mg/kg/day
- inhibition in vivo at 30 mg/kg (Rattus norvegicus [2]): 99.4%

Compound: O=C1CC2(C(=O)N1)C(=O)N(c1ccccc1)C(=O)c1cccn12 (configuration not stated)
- IC50 [3]: 200 nM
- inhibition in vivo at 30 mg/kg (Rattus norvegicus [2]): 27.2%

Compound: O=C1CC2(C(=O)N1)C(=O)N(Cc1ccc(Br)cc1F)C(=O)c1cc(Br)cn12 (configuration not stated)
- inhibition in vivo at 1 mg/kg (Rattus norvegicus [8]): 28.8%

Compound: O=C(O)CCC1C(=O)N(Cc2ccc(Cl)c(Cl)c2)C(=O)c2cccn21 (configuration not stated)
- IC50 [3]: 132 nM
- inhibition in vivo at 100 mg/kg (Rattus norvegicus [9]): 17.2%

Compound: O=C1CC2(C(=O)N1)C(=O)N(Cc1ccccc1F)C(=O)c1cccn12 (configuration not stated)
- ED50 (Rattus norvegicus [1]): 1.3 mg/kg/day
- inhibition in vivo at 30 mg/kg (Rattus norvegicus [2]): 98%

Compound: O=C1C[C@]2(C(=O)N1)C(=O)N(Cc1ccc(Br)cc1F)C(=O)c1cccn12
- IC50 [3]: 190 nM
- ED50 (Rattus norvegicus [1]): > 100 mg/kg/day

Compound: CN(CC(=O)O)C(=O)c1ccc[nH]1
- IC50 [3]: 5000 nM
- inhibition in vivo at 100 mg/kg (Rattus norvegicus [4]): 23.7%

Compound: O=C1CC2(C(=O)N1)C(=O)N(Cc1ccc(Br)cc1)C(=O)c1cccn12 (configuration not stated)
- ED50 (Rattus norvegicus [1]): 0.48 mg/kg/day
- inhibition in vivo at 30 mg/kg (Rattus norvegicus [2]): 108%

Compound: COc1ccc2c(C(=S)N(C)CC(=O)O)cccc2c1C(F)(F)F [TOLRESTAT]
- IC50 [3]: 15 nM
- ED50 (Rattus norvegicus [1]): 26.7 mg/kg/day

Compound: O=C1CC2(C(=O)N1)C(=O)N(Cc1ccc([N+](=O)[O-])cc1)C(=O)c1cccn12 (configuration not stated)
- ED50 (Rattus norvegicus [1]): 10.8 mg/kg/day
- inhibition in vivo at 30 mg/kg (Rattus norvegicus [2]): 102%

Compound: CN1C(=O)c2cccn2C2(CC(=O)NC2=O)C1=O (configuration not stated)
- IC50 [3]: 280 nM
- inhibition in vivo at 30 mg/kg (Rattus norvegicus [2]): 51.2%

Compound: CC(=O)c1cc2n(c1)C1(CC(=O)NC1=O)C(=O)N(Cc1ccc(Br)cc1F)C2=O (configuration not stated)
- IC50 [3]: 210 nM
- inhibition in vivo at 1 mg/kg (Rattus norvegicus [8]): 26.6%

Compound: O=C1CC2(C(=O)N1)C(=O)N(Cc1ccc(F)cc1F)C(=O)c1cccn12 (configuration not stated)
- ED50 (Rattus norvegicus [1]): 5.4 mg/kg/day
- inhibition in vivo at 30 mg/kg (Rattus norvegicus [2]): 98%

Compound: CC(C)N1C(=O)c2cccn2C(CC(=O)O)C1=O (configuration not stated)
- IC50 [3]: > 10000 nM
- inhibition in vivo at 100 mg/kg (Rattus norvegicus [4]): 12.9%

Compound: O=C1CC2(C(=O)N1)C(=O)N(Cc1ccccc1)C(=O)c1cccn12 (configuration not stated)
- inhibition in vivo at 30 mg/kg (Rattus norvegicus [2]): 69.1%

Compound: COc1ccc(CN2C(=O)c3cccn3C3(CC(=O)NC3=O)C2=O)c(OC)c1 (configuration not stated)
- IC50 [3]: 350 nM
- inhibition (Rattus norvegicus [10]): inactive

Compound: O=C1CC2(C(=O)N1)C(=O)N(Cc1cccc(Br)c1)C(=O)c1cccn12 (configuration not stated)
- inhibition in vivo at 30 mg/kg (Rattus norvegicus [2]): 102%

Compound: O=C(O)CC1C(=O)N(Cc2ccc(Cl)c(Cl)c2)C(=O)c2cccn21 (configuration not stated)
- IC50 [3]: 131 nM
- inhibition (Rattus norvegicus [11]): inactive

Compound: CN1C(=O)c2cccn2C(CCC(=O)O)C1=O (configuration not stated)
- IC50 [3]: > 10000 nM
- inhibition (Rattus norvegicus [5]): inactive

Compound: COc1ccc(CN2C(=O)c3cccn3C3(CC(=O)NC3=O)C2=O)cc1OC (configuration not stated)
- inhibition (Rattus norvegicus [10]): inactive

Compound: O=C1CC2(C(=O)N1)C(=O)N(Cc1ccc(C(F)(F)F)cc1)C(=O)c1cccn12 (configuration not stated)
- inhibition in vivo at 30 mg/kg (Rattus norvegicus [2]): 88.4%

Compound: O=C1CC2(C(=O)N1)C(=O)N(CCc1ccccc1)C(=O)c1cccn12 (configuration not stated)
- IC50 [3]: 270 nM
- inhibition in vivo at 30 mg/kg (Rattus norvegicus [2]): 15.3%

Compound: O=C1CC2(C(=O)N1)C(=O)N(Cc1ccccc1Br)C(=O)c1cccn12 (configuration not stated)
- inhibition in vivo at 30 mg/kg (Rattus norvegicus [2]): 82.6%

Compound: O=C(O)CC1C(=O)N(Cc2ccc(Br)cc2F)C(=O)c2cccn21 (configuration not stated)
- IC50 [3]: 165 nM
- inhibition (Rattus norvegicus [5]): inactive

Compound: O=C1CC2(C(=O)N1)C(=O)N(Cc1ccc(Br)cc1F)C(=O)c1cc(Cl)cn12 (configuration not stated)
- inhibition in vivo at 1 mg/kg (Rattus norvegicus [8]): 23%

Compound: O=C1CC2(C(=O)N1)C(=O)N(Cc1ccc(Br)cc1F)C(=O)c1ccc(Br)n12 (configuration not stated)
- inhibition (Rattus norvegicus [6]): inactive

Compound: O=C1C[C@@]2(C(=O)N1)C(=O)N(Cc1ccc(Br)cc1F)C(=O)c1cccn12
- IC50 [3]: 15 nM
- ED50 (Rattus norvegicus [1]): 0.18 mg/kg/day

Compound: CN1C(=O)c2cccn2C(CC(=O)O)C1=O (configuration not stated)
- IC50 [3]: > 10000 nM
- inhibition in vivo at 100 mg/kg (Rattus norvegicus [4]): 12.8%

Compound: Cc1ccc(CN2C(=O)c3cccn3C3(CC(=O)NC3=O)C2=O)cc1 (configuration not stated)
- inhibition in vivo at 30 mg/kg (Rattus norvegicus [2]): 65.8%

Compound: CC(C)N1C(=O)c2cccn2C(CCC(=O)O)C1=O (configuration not stated)
- IC50 [3]: > 10000 nM
- inhibition (Rattus norvegicus [5]): inactive
